# Hit rate of the full screen: of about 310,000 compounds, about 2,800 (0.9%) were called active.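 How the source made its calls: active means B-score of the integrated calcium signal more than 4 SD below the library mean, with starting fluorescence not abnormally high; inactive means the rest.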 For the sample, actives were picked, then their nearest neighbours and some compounds at random.
# Assay: enhancers of RGS4 function in calcium signaling – cell-based, HEK293 M3R inducible RGS4, calcium flux, primary screen (AID 463111);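 on B-score: negative B-score means reduced calcium response which marks RGS4 activation or potentiation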
# Conditions: HEK293 M3R/inducible RGS4, carbachol calcium flux Fluo4, at 10 µM; stronger effect = lower value
# Outline: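 System: HEK293 FlpIn-TREx cells, stable M3R, doxycycline-inducible RGS4. Timing: overnight RGS4 induction, 30 min dye load 37 °C, 20 min compound RT. Also added: carbachol, ECmax concentration. Measured by: Fluo4 fluorescence kinetic imaging of calcium. Evaluation: integrated calcium ratio converted to B score.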
row,SMILES,B-score
1,Cc1nn(CC(=O)Nc2ccc(C#N)cc2)c(C)c1[N+](=O)[O-],inactive
2,CCCCCCCCCCOC(=O)Cn1c(COc2ccc(C)cc2)[n+](C)c2ccccc21,-8.44 (active)
3,FC(F)(F)c1cnc(Oc2ccccc2-c2nnc(-c3ccc(Cl)cc3)o2)c(Cl)c1,inactive
4,CCOc1ccc(N(C)S(=O)(=O)c2cnc[nH]2)cc1,inactive
5,Cc1c(NC(=O)Nc2cccc([N+](=O)[O-])c2)c(=O)n(-c2ccccc2)n1C,inactive
6,Cc1ccc(-c2cc(C(=O)Nc3nn[nH]n3)c3ccccc3n2)c(C)c1,inactive
7,COc1cc(CN2CCCC(C(=O)c3ccc(SC)cc3)C2)cc(Cl)c1O (stereo unspecified),inactive
8,COc1cccc(CNc2nc3nc4c(c(=O)n3[nH]2)CCC4)c1,inactive
9,OC1CCCN(c2ncnc3c2nnn3Cc2c(F)cccc2Cl)C1 (stereo unspecified),inactive
10,CCN1CCN(c2ccc([N+](=O)[O-])cc2C(=O)c2ccc(Cl)cc2)CC1,-7.47 (active)
11,CCCNC(=O)CCn1nc(-c2ccccc2)c2ccccc2c1=O,inactive
12,CC(C)(C)c1ccc(C(=O)N2CCN(CCNC(=O)C(=O)Nc3ccc(F)cc3)CC2)cc1,inactive
13,CCOc1ccc(NC(=O)CN(C)CC(=O)NC(C)c2ccccc2)cc1OCC (stereo unspecified),inactive
14,CN(C)C(=O)Cn1c(=O)n(S(=O)(=O)c2ccccc2)c2ccccc21,inactive
15,COc1ccccc1C(=O)N/C(=C/c1ccc2c(c1)OCO2)C(=O)Nc1cccc(C(=O)O)c1,inactive
16,Cc1cccc(C)c1NC(=O)C1(C)c2cccc[n+]2CC(=O)N1Cc1cccs1 (stereo unspecified),inactive
17,O=C(c1cc2ccccc2o1)N1CCN(Cc2ccccc2)CC1,inactive
18,CCOC(=O)C1C(c2ccc(OC)c(OC)c2)c2c([nH][nH]c2=O)CC1(C)O (stereo unspecified),inactive
19,CCn1ccnc1CN1CCCC(C(=O)c2ccc3c4c(cccc24)CC3)C1 (stereo unspecified),inactive
20,COc1ccc(-c2csc3ncnc(Oc4ccc5c(C)cc(=O)oc5c4)c23)cc1,inactive
21,C=CCn1c(=O)c(C(=O)NCc2ccc3c(c2)OCO3)c(O)c2ccccc21,inactive
22,Cc1ccc(S(=O)(=O)NCc2csc(C)n2)c(C)c1,inactive
23,CCC1C=C(c2ccccc2)C=CN=C1N(CC)CC (stereo unspecified),-10.2 (active)
24,COc1ccc(-c2cc(C(=O)N(C)Cc3ccc(OC)c(OC)c3OC)c3ccccc3n2)cc1OC,-8.8 (active)
25,Cc1cc(C)cc(NS(=O)(=O)c2ccc(Oc3ncc(C(F)(F)F)cc3Cl)cc2)c1,-8.23 (active)
26,COc1ccc(CNC(=O)C(c2ccc(O)cc2)N(Cc2ccco2)C(=O)c2snc(C(N)=O)c2N)cc1 (stereo unspecified),inactive

row,SMILES,B-score
1,COc1ccccc1NC(=O)N1CCCC1C(=O)NCc1cccs1 (stereo unspecified),inactive
2,CN(C)C(CNC(=O)c1ccc(S(=O)(=O)NCc2ccco2)cc1)c1ccccc1 (stereo unspecified),inactive
3,COc1ccc(C(C(O)C(=O)c2c[nH]c3ccccc23)N2CCN(c3ccccc3)CC2)cc1 (stereo unspecified),inactive
4,N=c1c2c3c(sc2ncn1N)CCCCC3,inactive
5,Cc1[nH]n(-c2cccc(Cl)c2)c(=O)c1/C=N/n1c(C)nc2ccccc2c1=O,inactive
6,COc1ccc(NC(=O)c2cc3nc(-c4ccccc4)cc(C)n3n2)cc1OC,inactive
7,CN(C)S(=O)(=O)c1cccc(-c2nn(-c3ccccc3)cc2/C=C2\SC(=S)N(CC(=O)O)C2=O)c1,inactive
8,COC(=O)c1ccccc1NC(=O)Cn1nc(C(F)(F)F)c2c1CCC2,inactive
9,CC1Cc2ccccc2N1CC(=O)Nc1ccc2c(c1)OC(F)(F)O2 (stereo unspecified),inactive
10,COc1ccc(N(CC(=O)Nc2cc(OC)ccc2OC)S(=O)(=O)c2c(C)noc2C)cc1,inactive
11,O=c1cc(CO)oc(C(Nc2cccc([N+](=O)[O-])c2)c2ccccn2)c1O (stereo unspecified),inactive
12,CCC(=O)c1ccc(N2CCN(C(=O)c3cc([N+](=O)[O-])ccc3F)CC2)c(F)c1,inactive
13,CCS(=O)(=O)C1=NSC2=NC(=O)/C(=C\c3cc(C)n(-c4cccc(OC)c4)c3C)C(=N)N21,-7.01 (active)
14,Cc1cc(NC(=O)COC(=O)c2ccc(F)c(S(=O)(=O)N3CCOCC3)c2)no1,inactive
15,Cc1ccc(-n2c(-c3ccc(Cl)cc3)n[nH]c2=S)cc1,inactive
16,Cc1cc([N+](=O)[O-])ccc1NC1CCCC1,inactive
17,Cc1ccccc1-c1nc(CS(=O)(=O)CC(=O)NC(C)c2ccccc2)c(C)o1 (stereo unspecified),inactive
18,O=C(NCCc1c[nH]c2ccccc12)c1cc2ccccc2oc1=O,inactive
19,CC1=C(C(=O)N(C)C)C(c2ccccc2OC(F)F)NC(=O)N1 (stereo unspecified),inactive
20,Clc1ccc(-c2ncc3ccccn23)c(Cl)c1,inactive
21,COc1ccc(C(CC(=O)c2ccccc2)S(=O)(=O)c2ccccc2)cc1 (stereo unspecified),inactive
22,COC(=O)c1ccc(CN2CCC(CO)(Cc3ccc(OC)cc3)CC2)cc1,-8.7 (active)
23,Cc1cc(C)cc(NS(=O)(=O)c2ccc(F)cc2)c1,inactive
24,CCc1c(C)sc(NC(=O)c2ccc(Br)o2)c1C(=O)OC,-10.4 (active)
25,O=C1NCC(=O)N(Cc2ccccc2)/C1=C/c1ccccc1,inactive
26,COc1cnc(SCc2ccc(Cl)c(Cl)c2)nc1Cl,-7.01 (active)

row,SMILES,B-score
1,FC(F)(F)c1cccc(-c2nc(COc3ccc(Cl)cc3Cl)no2)c1,-7.64 (active)
2,COc1cccc(NC(=O)CN2CCN(c3nc(-c4cccc(OC)c4)cs3)CC2)c1,inactive
3,Cc1ccc(CNC(=O)Cn2cnc(S(=O)(=O)N3CCCCC3)c2)o1,inactive
4,O=C(CCN1C(=O)C2C3CCC(C3)C2C1=O)Nc1ccc(Cl)cc1Cl (stereo unspecified),inactive
5,COc1ccc(C(=O)Nc2ccc(C(=O)NCC3CCCO3)cc2)c(OC)c1OC (stereo unspecified),inactive
6,Cc1c(NS(=O)(=O)c2ccc(NC3CCCC3)c([N+](=O)[O-])c2)c(=O)n(-c2ccccc2)n1C,inactive
7,Cn1c(N)c(C(=O)COC(=O)c2cnc(Cl)c(Cl)c2)c(=O)n(C)c1=O,inactive
8,CN(Cc1ccccc1)c1nc2c(c(=O)[nH]c(=O)n2C)n1CCSc1nc2ccccc2[nH]1,inactive
9,O=C(c1ccc(-n2cnnn2)cc1)N1CCN(C(c2ccccc2)c2ccccc2)CC1,-7.43 (active)
10,Cc1ccc(C)c(NC(=O)NNC(=O)c2ccc3ccccc3c2O)c1,inactive
11,O=C(Nc1cccn(Cc2c(Cl)cccc2Cl)c1=O)c1ccc(Cl)cc1,inactive
12,COCCCNC(=O)CNC(=O)c1nn(-c2ccc(OC)cc2)c(=O)c2ccccc12,inactive
13,CC(C)=CCN1CCN(CCCc2ccccc2)CC1CCO (stereo unspecified),inactive
14,CC(=O)N1CCN(c2ccccc2NC(=S)NC(=O)c2cc3ccccc3o2)CC1,-6.98 (active)
15,CCOC(=O)C1(Cc2ccccc2C)CCCN(C(=O)c2ccc(COC)o2)C1 (stereo unspecified),inactive
16,COc1ccc(Nc2nc(-c3cccnc3)nc3ccccc23)cn1,inactive
17,NS(=O)(=O)c1ccc(CCNS(=O)(=O)c2cccc3cccnc23)cc1,inactive
18,Cc1ccccc1CNC(=O)CCC(=O)N1Cc2ccccc2Oc2ncccc21,inactive
19,CNC(=O)c1[nH]cnc1C(=O)N[C@@H](CC(C)C)C(=O)OCc1ccccc1,inactive
20,Cc1cc(C)c(NC(=O)C[N+](C)(C)CC(O)COc2cccc3ccccc23)c(C)c1 (stereo unspecified),inactive
21,COc1ccc(NC(=O)CCS(=O)(=O)c2cc3c(cc2Cl)NC(=O)CO3)cc1OC,inactive
22,COc1cccc(C(=O)N2CCCC(CCC(=O)NCc3ccc(F)c(F)c3)C2)c1 (stereo unspecified),inactive
23,COc1ccc(C(=O)N(C)CC(O)c2ccccc2)cc1OC1CCN(C(C)=O)CC1 (stereo unspecified),inactive
24,O=S(=O)(c1ccc(Br)cc1)N1CCC(c2nc3ccccc3[nH]2)CC1,inactive
25,CCOC(=O)C1C(c2ccc(Cl)cc2)NC(=S)NC1(O)C(F)(F)F (stereo unspecified),inactive
26,CCOc1ccc(C(CC(=O)O)NC(=O)COc2ccccc2)cc1 (stereo unspecified),-7.76 (active)

row,SMILES,B-score
1,CCOC(=O)c1c(NC(=O)NC(C)(C)C)sc2c1CCN(C)C2,-8.36 (active)
2,Cn1nccc1NC(=O)CC(CC(=O)O)c1ccccc1 (stereo unspecified),inactive
3,O=C(NCC1CCCO1)c1cc(-c2ccccc2)nc2ccccc12 (stereo unspecified),inactive
4,COc1ccccc1-c1cc(C(=O)N2CCCCC2)no1,inactive
5,CC(C)OC(=O)c1sc2nc3c(cc2c1N)C(=O)CCC3,inactive
6,CNC(=O)c1ccsc1NC(=O)c1ccc(S(=O)(=O)N2CCOCC2)cc1,inactive
7,COc1cc(/C=C2/SC(=S)N(Cc3ccccc3)C2=O)cc(OC)c1O,inactive
8,COC(=O)c1ccccc1Sc1c(/C=N/OCc2ccc(Cl)cc2)c(C(F)(F)F)nn1C,-7.48 (active)
9,CC(=O)N/C(=C\c1ccc(F)cc1)C(=O)NC(Cc1ccccc1)C(=O)O (stereo unspecified),inactive
10,COC(=O)c1cc2nc(-c3ccccc3)cc(C(F)(F)F)n2n1,inactive
11,C=CCN(N=Nc1cccc([N+](=O)[O-])c1)c1cccc([N+](=O)[O-])c1,inactive
12,O=C(O)c1ccc(Cn2c(=S)[nH]c3cc(Cl)ccc3c2=O)cc1,inactive
13,COCCCNC(=S)NC(=O)c1ccccc1,inactive
14,CCC(c1nnnn1C1CCCC1)N1CCN(C(=O)c2ccco2)CC1 (stereo unspecified),inactive
15,O=C(Nc1cc2c3c(c1)C1CCCC1CN3CC1CCCC21)c1ccc([N+](=O)[O-])cc1 (stereo unspecified),-8.07 (active)
16,CN1CCN(C(=O)N2c3ccccc3CCc3ccccc32)CC1,-9.54 (active)
17,CN1C(=O)c2cccc3c(N)ccc(c23)C1=O,inactive
18,COc1ccc(OCc2cc(C(=O)N3CCCC3)no2)c2ccccc12,-7 (active)
19,CCOc1ccc(N2C(=O)Nc3ccccc3C2(O)C(=O)NCc2ccco2)cc1 (stereo unspecified),inactive
20,Cc1cc2oc(=O)cc(CN3CCN(Cc4ccccc4)CC3)c2cc1C,inactive
21,O=C(c1ccccc1Oc1ccccc1)N1CCN(c2ccc(F)cc2)CC1,inactive
22,Cn1nnnc1SCC(=O)N1CCN(C(c2ccccc2)c2ccccc2)CC1,inactive
23,COc1cccc(CNC(=O)CCC2CCCN(Cc3ccc(OC(F)F)cc3)C2)c1 (stereo unspecified),-12 (active)
